The target of assay [1] is Urokinase-type plasminogen activator (Homo sapiens, UniProt P00749).
The target in another assay is Plasma kallikrein (Homo sapiens, UniProt P03952). The experiment in a line: Binding affinity against human plasma kallikrein. It counts as cell-free. The procedure, abridged:
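Enzyme: human plasma kallikrein at 100 ng/mL. Substrate: S-2302 (H-D-Pro-Phe-Arg-pNA) at 330 μM. Conditions were pH 7.4, 50 mM Tris/0.15 M NaCl/0.5% Pluronic F-68, with compounds from DMSO at 0.01–250 μM. Substrate addition started each reaction, followed by pNA release at 405 nm over 15 min. Ki was calculated from rate-based percent inhibition using previously established Km.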

For a further assay, the target named is Plasminogen (Homo sapiens, UniProt P00747). The experiment in a line: Binding affinity towards human plasmin. The procedure, abridged: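 Uses human plasmin at 18 nM with S-2251 (H-D-Val-Leu-Lys-pNA) at 360 μM. The buffer was 50 mM Tris/0.15 M NaCl + 0.5% Pluronic F-68, pH 7.4, and compounds were added in DMSO at 0.01–250 μM. After substrate start, absorbance at 405 nm was tracked for 15 min. Percent inhibition came from rates, and Ki from percent inhibition with established Km values.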

The target of a further assay is Prothrombin (Homo sapiens, UniProt P00734). The experiment in a line: Binding affinity against human alpha thrombin.
Assay [2] concerns the target Tissue-type plasminogen activator (Homo sapiens, UniProt P00750). The experiment in a line: Binding affinity towards human Tissue type plasminogen activator. In a few lines: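 Human tPA (1 μg/mL) was run against S-2288 (H-D-Ile-Pro-Arg-pNA) at 1350 μM in Tris 50 mM/NaCl 0.15 M/0.5% Pluronic F-68 buffer at pH 7.4. Test agents in DMSO spanned 0.01–250 μM. Substrate addition began the reaction, and p-nitroaniline formation at 405 nm was followed for 15 min. Ki derived from percent inhibition and previously determined Km.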

Plasminogen, sequence (P00747 97-580 limits assumed): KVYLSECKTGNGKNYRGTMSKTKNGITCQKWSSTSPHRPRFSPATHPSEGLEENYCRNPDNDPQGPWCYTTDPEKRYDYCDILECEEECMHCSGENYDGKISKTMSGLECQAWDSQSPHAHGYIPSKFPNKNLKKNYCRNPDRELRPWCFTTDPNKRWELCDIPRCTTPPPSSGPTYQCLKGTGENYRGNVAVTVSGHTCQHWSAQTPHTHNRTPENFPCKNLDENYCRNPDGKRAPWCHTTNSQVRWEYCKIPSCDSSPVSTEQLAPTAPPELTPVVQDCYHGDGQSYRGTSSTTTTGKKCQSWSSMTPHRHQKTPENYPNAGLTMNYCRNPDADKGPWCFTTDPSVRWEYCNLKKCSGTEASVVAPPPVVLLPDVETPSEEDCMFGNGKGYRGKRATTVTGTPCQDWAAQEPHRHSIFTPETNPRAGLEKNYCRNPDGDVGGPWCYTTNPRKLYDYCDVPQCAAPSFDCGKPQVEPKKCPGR
Plasminogen, sequence (P00747 581-810 limits assumed): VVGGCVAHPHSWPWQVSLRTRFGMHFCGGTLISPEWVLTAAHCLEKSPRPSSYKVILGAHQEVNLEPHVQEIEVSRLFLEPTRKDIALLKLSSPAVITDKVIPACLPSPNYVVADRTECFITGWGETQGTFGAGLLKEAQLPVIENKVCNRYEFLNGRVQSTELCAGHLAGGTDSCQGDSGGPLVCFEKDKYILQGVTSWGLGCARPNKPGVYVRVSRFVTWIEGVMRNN
Tissue-type plasminogen activator, sequence (P00750 whole entry): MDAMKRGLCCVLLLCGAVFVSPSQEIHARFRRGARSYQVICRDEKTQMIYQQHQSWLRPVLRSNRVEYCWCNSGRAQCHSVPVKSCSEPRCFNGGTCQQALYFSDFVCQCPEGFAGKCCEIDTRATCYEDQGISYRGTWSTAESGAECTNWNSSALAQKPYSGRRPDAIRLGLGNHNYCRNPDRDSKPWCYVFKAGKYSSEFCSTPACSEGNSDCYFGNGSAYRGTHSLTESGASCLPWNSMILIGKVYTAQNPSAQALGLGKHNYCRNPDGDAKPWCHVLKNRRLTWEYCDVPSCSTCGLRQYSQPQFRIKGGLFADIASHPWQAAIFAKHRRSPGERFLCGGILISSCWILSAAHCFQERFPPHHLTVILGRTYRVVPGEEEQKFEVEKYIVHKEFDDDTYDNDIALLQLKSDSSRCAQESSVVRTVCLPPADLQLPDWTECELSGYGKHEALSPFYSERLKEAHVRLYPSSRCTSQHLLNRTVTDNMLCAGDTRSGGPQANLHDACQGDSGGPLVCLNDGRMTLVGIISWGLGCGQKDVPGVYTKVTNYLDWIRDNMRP
Plasma kallikrein, sequence (P03952 20-390 limits assumed): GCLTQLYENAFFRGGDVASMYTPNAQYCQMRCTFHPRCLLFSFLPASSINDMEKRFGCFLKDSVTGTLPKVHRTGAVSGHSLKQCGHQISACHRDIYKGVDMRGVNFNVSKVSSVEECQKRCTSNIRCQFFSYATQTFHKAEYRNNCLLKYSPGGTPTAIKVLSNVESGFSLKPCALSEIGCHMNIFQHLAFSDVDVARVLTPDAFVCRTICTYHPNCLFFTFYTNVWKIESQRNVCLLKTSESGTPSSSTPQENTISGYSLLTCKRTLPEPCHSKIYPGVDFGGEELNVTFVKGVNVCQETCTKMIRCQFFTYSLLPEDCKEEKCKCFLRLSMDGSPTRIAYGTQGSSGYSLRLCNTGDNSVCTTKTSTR
Plasma kallikrein, sequence (P03952 391-638 limits assumed): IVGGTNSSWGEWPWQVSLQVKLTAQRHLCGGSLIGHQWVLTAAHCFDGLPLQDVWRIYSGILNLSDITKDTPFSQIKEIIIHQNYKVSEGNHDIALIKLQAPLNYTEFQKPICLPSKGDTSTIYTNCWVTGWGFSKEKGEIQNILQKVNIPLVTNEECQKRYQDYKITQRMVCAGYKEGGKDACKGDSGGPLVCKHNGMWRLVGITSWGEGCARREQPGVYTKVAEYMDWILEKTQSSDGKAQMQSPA

The compound `N=C(N)c1ccc2cc(C(=O)Nc3cccc(Oc4ccccc4)c3)ccc2c1` gave a Ki in assay [1] of 517 nM.

Compound `CC(C)CC1=NCCc2ccc(NC(=O)c3ccc4cc(C(=N)N)ccc4c3)cc21` registered a Ki in assay [1] of 161 nM.

For the compound `N#Cc1ccc2cc(NC(=O)c3ccccc3)ccc2c1`, the Ki at Plasma kallikrein is 8000 nM; at Plasminogen it was 5560 nM; at Prothrombin it was 17600 nM; in assay [2] it was more than 100000 nM.

Take `N=C(N)c1ccc2cc(C(=O)Nc3cccc(OC4CCCC4)c3)ccc2c1`: the Ki on Plasma kallikrein was 2720 nM; on Plasminogen, 498 nM; at Prothrombin, 5580 nM; in assay [2], 3390 nM.

In assay [1], `CCOc1cccc(NC(=O)c2ccc3cc(C(=N)N)ccc3c2)c1` registered a Ki of 82 nM.

In the case of `CC(C)CC1NCCc2ccc(NC(=O)c3ccc4cc(C(=N)N)ccc4c3)cc21` (stereo not drawn), the Ki at Plasma kallikrein was 1350 nM; at Plasminogen, 1190 nM; on Prothrombin, 7310 nM; in assay [2], more than 50000 nM; in assay [1], 123 nM.

`CN(C(=O)c1ccc2cc(C(=N)N)ccc2c1)c1ccccc1` gave a Ki in assay [1] of 15500 nM.

`CC(C)C1NCCc2ccc(NC(=O)c3ccc4cc(C(=N)N)ccc4c3)cc21` (stereo not drawn): the inhibition constant Ki at Plasma kallikrein is 230 nM; at Plasminogen, 631 nM; at Prothrombin, 5720 nM; in assay [2] it was 1120 nM.

Consider `CCC1CNCc2ccc(NC(=O)c3ccc4cc(C(=N)N)ccc4c3)cc21` (stereo not drawn), for which the Ki at Plasma kallikrein was 145 nM; at Plasminogen, 1120 nM; at Prothrombin, 6440 nM; in assay [2], 1650 nM.

With `CC(C)C1=NCCc2ccc(NC(=O)c3ccc4cc(C(=N)N)ccc4c3)cc21`, the Ki amounted to 436 nM on Plasma kallikrein, 768 nM at Plasminogen, 4990 nM at Prothrombin and 1840 nM in assay [2].

Regarding `CCc1ccc(NC(=O)c2ccc3cc(C(=N)N)ccc3c2)cc1`, the Ki at Plasma kallikrein is 18100 nM; at Plasminogen it was 3870 nM; on Prothrombin, 43700 nM; in assay [2], 83900 nM; in assay [1], 736 nM.

On to `N=C(N)c1ccc2cc(C(=O)Nc3ccc4c(c3)C(C3CCCC3)=NCC4)ccc2c1`, for which the Ki on Plasma kallikrein amounted to 849 nM; on Plasminogen it was 765 nM; at Prothrombin, 5310 nM; in assay [2], 3130 nM; in assay [1] it was 35.5 nM.

With `[H]/N=C(\N)c1ccc2cc(C(=O)Nc3ccc(CN)cc3)ccc2c1`, the inhibitory constant (Ki) on Plasma kallikrein is 7170 nM; on Plasminogen, 16000 nM; on Prothrombin, more than 100000 nM; in assay [2] it was 58400 nM.

With `N=C(N)c1ccc2ccccc2c1`, the Ki on Plasma kallikrein is 22500 nM; at Plasminogen, 51300 nM; in assay [2], more than 100000 nM; in assay [1], 5910 nM.

Turning to `N=C(N)c1ccc2cc(C(=O)Nc3ccc4c(c3)C(C3CCCC3)NCC4)ccc2c1` (stereo not drawn), the Ki at Plasma kallikrein was determined as 400 nM; at Plasminogen it was 833 nM; on Prothrombin it was 10200 nM; in assay [2] it was 3950 nM; in assay [1], 26.5 nM.

Consider `N=C(N)c1ccc2cc(C(=O)Nc3ccccc3)ccc2c1`, for which the Ki on Plasma kallikrein worked out at 2500 nM; on Plasminogen, 1950 nM; at Prothrombin it was 5640 nM; in assay [2] it was 31800 nM.

Compound `CNC(=O)c1ccc2cc(C(=N)N)ccc2c1` returned a Ki in assay [1] of 8700 nM.

For `CC(C)Oc1cc(NC(=O)c2ccc3cc(C(=N)N)ccc3c2)cc(OC(C)C)c1`, the Ki was 4300 nM at Plasma kallikrein; 1060 nM at Plasminogen; 21700 nM at Prothrombin; 790 nM in assay [2]; 28 nM in assay [1].

With `N=C(N)c1ccc2cc(C(=O)Nc3ccc(CO)cc3)ccc2c1`, the Ki on Plasma kallikrein came to 2570 nM; at Plasminogen, 3820 nM; at Prothrombin, 35100 nM; in assay [2], 8350 nM.

With `CC(C)Oc1cc(NC(=O)c2ccc3cc(C(=N)N)ccc3c2)cc(OC2CCCC2)c1`, the Ki at Plasma kallikrein was 3330 nM; at Plasminogen, 966 nM; at Prothrombin, 21600 nM; in assay [2], 844 nM; in assay [1], 22 nM.

For the compound `COc1cccc(NC(=O)c2ccc3cc(C(=N)N)ccc3c2)c1`, in assay [1], affinity was put at a Ki of 233 nM.

For `N=C(N)c1ccc2cc(C(=O)Nc3cccc(CC4CCCC4)c3)ccc2c1`, the Ki in assay [1] is 167 nM. The Ki values of the last two compounds are within 1.5-fold of each other.

As for `COc1cc(NC(=O)c2ccc3cc(C(=N)N)ccc3c2)cc(OC)c1`, affinity in assay [1] was put at a Ki of 139 nM.

As to `N=C(N)c1ccc2cc(C(=O)Nc3ccc(C(N)=O)cc3)ccc2c1`, the Ki on Plasma kallikrein was 2430 nM; at Plasminogen, 1970 nM; on Prothrombin, 2350 nM; in assay [2] it was more than 100000 nM; in assay [1], 326 nM.

In assay [1], `CCC(CC)Oc1cccc(NC(=O)c2ccc3cc(C(=N)N)ccc3c2)c1` returned a Ki of 104 nM. That is a sub-micromolar value.

In the case of `CC(C)Oc1cccc(NC(=O)c2ccc3cc(C(=N)N)ccc3c2)c1`, the Ki on Plasma kallikrein came out at 1370 nM; at Plasminogen it was 554 nM; at Prothrombin, 3490 nM; in assay [2], 2370 nM.

Regarding `N=C(N)c1ccc2cc(C(=O)Nc3ccc4c(c3)CCNC4)ccc2c1`, the inhibitory constant (Ki) on Plasma kallikrein was found to be 112 nM; on Plasminogen, 1030 nM; at Prothrombin it was 6920 nM; in assay [2], 2320 nM.

The term Ki denotes the equilibrium dissociation constant of an inhibitor or competing ligand from its target. Higher therefore signals a looser hold on the target.

The values above are taken from ChEMBL document CHEMBL1148377, “Identification of novel binding interactions in the development of potent, selective 2-naphthamidine inhibitors of urokinase. Synthesis, structural analysis, and SAR of N-phenyl amide 6-substitution” (J Med Chem, 2004).
